Bioassay records: PubChem, Broad Institute
PGC1a Ac signal: raises PGC1a acetylation signal in U2OS cells | actives 0.21% (n = 350,000) | AID 651723 | U2OS PGC1a acetylation AlphaScreen, overnight | activation, % at 15.6 µM;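 active = every replicate reaching activation of at least 50%, whatever the mean replicate activation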;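 note: hits raise the AlphaScreen acetylation signal above neutral controls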
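System: Flag-PGC1a/GCN5 U2OS cells | Quantity: 7000 cells/well | Times: Overnight compound treatment, 37 °C | Measured by: AlphaScreen proximity luminescence, anti-acetyl-lysine antibody | Dosing: One concentration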
Numbers without * were called inactive. Only a selection was taken, and hits are over-represented in it overall.

SMILES | PGC1a Ac signal
CC(C)(C)c1ccc(OCCSc2nc3ccccc3n2CC(=O)O)cc1 | -41
O=C(Nc1cccc(NC(=O)c2cccs2)c1)c1ccc([N+](=O)[O-])o1 | 94*
C[C@@H]1CN([C@@H](C)CO)C(=O)CCCn2nncc2CO[C@H]1CN(C)Cc1ccc(O)cc1 | -45
COc1ccc2c(c1)c1nc3ccccc3nc1n2CC(=O)OC(C)C | -46
Cc1ccc(NC(=O)c2c(C)nn(-c3ccccc3)c2Cl)c(C)c1 | -41
O=C(CCN1CCc2ccccc2C(c2ccccc2)C1)c1ccc2c(c1)OCCO2 (stereo not given) | 69*
O=C(O)CC1S/C(=N/N=C/c2ccc(Br)cc2)N(c2ccccc2)C1=O (stereo not given) | -75
Cc1cc(C)nc(NS(=O)(=O)c2ccc(NC(=O)Nc3ccccc3)cc2)n1 | -97
Cc1ccc(O)c(C(=O)c2cnc3c(c2)CN(CCC(C)C)C(=O)N3)c1 | 70*
CC1CC1C(=O)N(C)CC(=O)Nc1cccc(F)c1 (stereo not given) | 78*
CCC(=O)N1C[C@H](C)[C@H](OC)CN(C)C(=O)c2cc(NC(=O)c3cnccn3)ccc2OC[C@@H]1C | -41
COc1ccccc1C(=O)Nc1ccc2c(c1)C(=O)N(C)C[C@H](OC)[C@H](C)CN(CC1CC1)[C@@H](C)CO2 | -52
O=C1C(Cl)=C(Nc2ccc3cn[nH]c3c2)C(=O)c2ccccc21 | -55
O=C(C[C@@H]1CC[C@@H]2[C@H](COC[C@@H](O)CN2S(=O)(=O)c2ccc(Cl)cc2)O1)N[C@@H]1CCN(Cc2ccccc2)C1 | -48
C/C(N)=C(/C#N)C(=O)COc1ncnc2ccc(Br)cc12 | 90*
O=C(CSc1ccsc1[N+](=O)[O-])NCCc1ccc(Cl)cc1 | 68*
C[C@H](CO)N1C[C@H](C)[C@@H](CN(C)C(=O)Nc2ccc(-c3cccs3)cc2)OCc2cnnn2CCCC1=O | -46
O=C(CCSc1nnc(-c2ccc(O)cc2)o1)N1CCOCC1 | -46
O=C(CSc1nc2ccc(Cl)cc2[nH]1)c1ccc2c(c1)OCO2 | -49
CCOC(=O)C1CCN(C2=NC(=O)/C(=C/c3ccc(O)cc3)S2)CC1 | -41
O=C(CNc1cccc([N+](=O)[O-])c1)N/N=C/c1ccc([N+](=O)[O-])o1 | 92*
CCOC(=O)c1cnn(-c2ccccc2)c1-n1cccc1C(=O)C(=O)Nc1ccc(F)cc1 | 78*
COc1ccc(S(=O)(=O)N(C)C[C@@H]2Oc3cc(C#CC4CC4)ccc3S(=O)(=O)N([C@H](C)CO)C[C@H]2C)cc1 | 59*
C=CCNc1nc(Cl)nc(NCc2ccco2)n1 | -42
CC(C)NC(=S)N=Nc1c(O)[nH]c2ccc(C(C)C)cc12 | -48
SMILES | PGC1a Ac signal
C[C@H](CO)N1C[C@H](C)[C@H](CN(C)S(=O)(=O)c2ccc(F)cc2)Oc2ncc(-c3cccc(C(=O)N(C)C)c3)cc2C1=O | -48
CCn1c(Oc2ccccc2F)nc2c1c(=O)n(C)c(=O)n2C | -40
c1ccc(Sc2ccccn2)cc1 | -76
CCN1/C(=C/c2ccc3cccc(C)c3[n+]2CC)Sc2ccccc21 | 185*
Cc1ccc(NC(=O)CCC(=O)N/N=C/c2ccc([N+](=O)[O-])o2)cc1C | 126*
O=c1[nH]c(/C=C/c2ccc([N+](=O)[O-])cc2)c([N+](=O)[O-])c(=O)[nH]1 | -43
CC(/C=N/N1CCN(Cc2ccccc2)CC1)=C\c1ccccc1 | -44
Cn1c(C(C#N)C(=O)c2sc3ccccc3c2Cl)nc2ccccc21 (stereo not given) | -50
Cc1ccccc1CSc1nnc(-c2ccco2)n1Cc1ccco1 | -99
O=[N+]([O-])c1cc(-c2nnc(Nc3ccc(O)cc3)c3ccccc23)ccc1N1CCOCC1 | 129*
COc1ccc(C2NC(=S)NC3=C2CCCC3=C2SCCS2)cc1 (stereo not given) | -45
CC(=O)c1c(C)oc2ccc(N(C(C)=O)S(=O)(=O)c3ccc(Cl)c([N+](=O)[O-])c3)cc12 | -61
O=C(N/N=C/C(Br)=C/c1ccccc1)c1ccccc1F | 57*
CCOc1ccc(S(=O)(=O)N(C)C)cc1-c1nc2c(C(C)(C)C)nn(C)c2c(=O)[nH]1 | -48
C/C=C(/C)C(=O)O[C@@H]1c2cc(OC)c(OC)c(OC)c2-c2c(cc3c(c2OC)OCO3)C[C@H](C)[C@]1(C)O | 167*
Clc1ccc(Oc2cccc(/C=N/n3cnnc3)c2)cc1 | -83
CC(/C=C1\SC(=O)N(CCCC(=O)O)C1=O)=C\c1ccccc1 | -43
Cc1cccc(C)c1OC1(c2ccccc2)OC(=O)c2ccccc21 (stereo not given) | 72*
CCN1CC=C2C(C#N)=C(N)C(C#N)(C#N)[C@H](c3cccc(OC)c3OC)[C@H]2C1 | -41
COc1ccc(COc2cc(-c3cccc(OC)c3)nc3ccc(NC(=O)c4cccnc4)cc23)cc1 | 53*
COCCCNC(=O)c1cc(=O)n(Cc2ccc(Cl)cc2)c2ccccc12 | -45
Cc1c(Cl)c([N+](=O)[O-])nn1CC(=O)NCc1cccnc1 | -42
CC(C)OC(=O)CSc1nc2cccnc2n1-c1ccc(F)cc1 | 53*
COCC(=O)OCC(=O)Nc1cc(C(C)(C)C)nn1-c1ccccc1 | -47
Cn1nc(C(=O)N2CCCCC2)c2c1-c1ccccc1S(=O)(=O)C2 | -48
SMILES | PGC1a Ac signal
Cc1ccc(S(=O)(=O)CCSC(=N)N)cc1 | 67*
CC1C(=O)NN=C1C(=O)N/N=C\C(Br)=C\c1ccccc1 (stereo not given) | 404*
C=CCn1c(SCC(=O)NC(=O)NCc2ccco2)nc2sc(CC)cc2c1=O | 57*
Cc1ccccc1OCC(O)CNC1CCC(NCC(O)COc2ccccc2C)CC1 (stereo not given) | 88*
CCCn1c(-c2ccccc2)cc(SC)c(C#N)c1=O | -93
Cc1c(/C(O)=C2\C(=O)C(=O)N(CCCN(C)C)C2c2ccccc2)cnn1-c1ccccc1 (stereo not given) | -82
COC(=O)c1c(C)oc(C)c1S(=O)(=O)Nc1ccccc1 | -50
COc1cccc(N(CC(=O)N2CCN(Cc3ccccc3)CC2)S(C)(=O)=O)c1 | -46
COc1ccccc1NC(=O)c1ccc(NC(=O)CNC(=O)c2ccc(OC)c(OC)c2)cc1 | 71*
C[C@@H]1CN([C@H](C)CO)C(=O)CCCn2nncc2CO[C@@H]1CN(C)S(=O)(=O)c1cn(C)cn1 | -101
COc1ccc(S(=O)(=O)N(C)C[C@H]2Oc3c(NS(=O)(=O)c4ccc(C)cc4)cccc3C(=O)N([C@H](C)CO)C[C@H]2C)cc1 | -41
CCCc1cc(=O)oc2cc(C)cc(O)c12 | -43
CCN1C(=O)CCCc2ccccc21 | -68
COCCNC(=O)/C(C#N)=C/C=C/c1ccccc1[N+](=O)[O-] | 104*
COc1ccc([N+](=O)[O-])c(S(=O)(=O)c2ccc(Cl)cc2)n1 | -45
COc1cc(NC(=O)NCc2ccco2)ccc1-c1ccc(NC(=O)NCc2ccco2)cc1OC | -48
COc1cccc(N2C(=NC(=O)c3ccccc3)SC3CS(=O)(=O)CC32)c1 (stereo not given) | -41
Cc1ccc(C)c(N2CCN(C(=O)CCCOc3cc(=O)n(C)c4ccccc34)CC2)c1 | 128*
COc1cc2[nH]c(=O)n(CCCC(=O)NCCc3ccccc3)c(=O)c2cc1OC | 84*
Cc1ccc(C)c(S(=O)(=O)N(C(=O)c2ccncc2)c2ccc(OC(=O)c3ccncc3)cc2)c1 | -44
C#CCN(C[C@@H]1[C@@H](OC(=O)NCCCCCC)[C@@H](OC(=O)NCCCCCC)Cn2c(=O)ccc(=O)n21)S(=O)(=O)c1ccc(C)cc1 | -92
O=C(Nc1ccccc1Cl)c1ccc([N+](=O)[O-])o1 | 66*
COc1cc2cc(C)c3nnc(SCC(=O)Nc4cc(C)on4)n3c2cc1OC | -40
